# Assays:
# Staphylococcus aureus [1] = assay: Antibacterial activity against methicillin-resistant Staphylococcus aureus N315 after 24 hrs by twofold serial dilution method; type: functional; settings: N315, 24 h
# Procedure, shortened: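 Compounds were dissolved in DMSO as stock, then diluted twofold in Mueller–Hinton broth. Chloromycin and norfloxacin were run as reference drugs. The inoculum was adjusted in sterile saline to 1 × 10⁵ CFU, and a DMSO-plus-inoculum well served as solvent control. Plates were incubated at 37 °C for 24 h and read as MIC.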
# Bacillus [2] = assay: Antibacterial activity against Bacillus proteus ATCC 13315 after 24 hrs by twofold serial dilution method; type: functional; settings: ATCC 13315, 24 h
# Procedure, shortened: (§1)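 Each bacterial suspension was adjusted with sterile saline to 1 × 10⁵ CFU. Compounds were first dissolved in DMSO as stock solutions, then diluted in Mueller–Hinton broth in twofold steps (8, 4, 2, 1, 0.5, 0.25). Dilutions were inoculated and incubated at 37 °C for 24 h, and MIC was read. DMSO plus inoculum without drug served as a solvent control.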
# Candida albicans = assay: Antifungal activity against Candida albicans ATCC 76615 after 24 hrs by twofold serial dilution method; type: functional; settings: ATCC 76615, 24 h
# Procedure, shortened: (§2)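 A fungal spore suspension was made in sterile distilled water from a 1-day-old culture grown on Sabouraud agar, then tested against serial dilutions of compounds (DMSO stocks) to determine MIC.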
# Pseudomonas aeruginosa = assay: Antibacterial activity against Pseudomonas aeruginosa ATCC 27853 after 24 hrs by twofold serial dilution method; type: functional; settings: ATCC 27853, 24 h; procedure, shortened: as §1
# Bacillus subtilis = assay: Antibacterial activity against Bacillus subtilis ATCC 21216 after 24 hrs by twofold serial dilution method; type: functional; settings: ATCC 21216, 24 h; procedure, shortened: as §1
# Aspergillus fumigatus [3] = assay: Antifungal activity against Aspergillus fumigatus ATCC 96918 after 24 hrs by twofold serial dilution method; type: functional; settings: ATCC 96918, 24 h; procedure, shortened: as §2
# Escherichia coli [4] = assay: Antibacterial activity against Escherichia coli ATCC 8099 after 24 hrs by twofold serial dilution method; type: functional; settings: ATCC 8099, 24 h; procedure, shortened: as §1
# Staphylococcus aureus [5] = assay: Antibacterial activity against Staphylococcus aureus ATCC 6538 after 24 hrs by twofold serial dilution method; type: functional; settings: ATCC 6538, 24 h; procedure, shortened: as §1
# Bacillus [6] = assay: Ratio of Chloromycin MIC to compound MIC for Bacillus proteus ATCC 13315; type: functional
# Escherichia coli [7] = assay: Ratio of Chloromycin MIC to compound MIC for Escherichia coli ATCC 8099; type: functional
# Aspergillus fumigatus [8] = assay: Ratio of Fluconazole MIC to compound MIC for Aspergillus fumigatus ATCC 96918
SMILES,MIC (Staphylococcus aureus [1]) [µg/mL],MIC (Bacillus [2]) [µg/mL],MIC (Candida albicans) [µg/mL],MIC (Pseudomonas aeruginosa) [µg/mL],MIC (Bacillus subtilis) [µg/mL],MIC (Aspergillus fumigatus [3]) [µg/mL],MIC (Escherichia coli [4]) [µg/mL],MIC (Staphylococcus aureus [5]) [µg/mL],Ratio (Bacillus [6]),Ratio (Escherichia coli [7]),Ratio (Aspergillus fumigatus [8])
BrCCOc1ccc2ccccc2c1,> 256,> 256,> 256,> 256,> 256,> 256,256,256,–,–,–
O=C1c2cccc3c(Br)ccc(c23)C(=O)N1CCCBr,> 256,> 256,> 256,> 256,> 256,128,256,128,–,–,–
O=C1c2cccc3c(Br)ccc(c23)C(=O)N1CCCCCCBr,> 256,> 256,> 256,> 256,> 256,256,> 256,256,–,–,–
CCCC[n+]1cnn(CC(O)(Cn2c[n+](CCCC)cn2)c2ccc(F)cc2F)c1.[Br-].[Br-],> 256,256,128,256,> 256,> 256,128,> 256,–,–,–
CCCCCCCCCCCC[n+]1cnn(CC(O)(Cn2c[n+](CCCCCCCCCCCC)cn2)c2ccc(F)cc2F)c1.[Br-].[Br-],32,8,2,8,> 256,> 256,2,2,–,–,–
CCCCCCCCCCCCCCCC[n+]1cnn(CC(O)(Cn2c[n+](CCCCCCCCCCCCCCCC)cn2)c2ccc(F)cc2F)c1.[Br-].[Br-],128,256,4,128,128,> 256,8,8,–,–,–
OC(Cn1c[n+](Cc2ccc(F)cc2F)cn1)(Cn1c[n+](Cc2ccc(F)cc2F)cn1)c1ccc(F)cc1F.[Br-].[Br-],256,128,128,> 256,256,> 256,64,64,–,–,–
OC(Cn1c[n+](Cc2ccc(Cl)cc2Cl)cn1)(Cn1c[n+](Cc2ccc(Cl)cc2Cl)cn1)c1ccc(F)cc1F.[Cl-].[Cl-],4,0.5,16,4,16,128,4,8,32,–,–
OC(Cn1c[n+](Cc2ccc(Cl)c(Cl)c2)cn1)(Cn1c[n+](Cc2ccc(Cl)c(Cl)c2)cn1)c1ccc(F)cc1F.[Cl-].[Cl-],64,8,4,16,32,128,32,8,–,–,–
OC(Cn1c[n+](Cc2ccccc2Cl)cn1)(Cn1c[n+](Cc2ccccc2Cl)cn1)c1ccc(F)cc1F.[Cl-].[Cl-],256,8,128,> 256,256,32,128,32,–,–,–
OC(Cn1c[n+](Cc2cccc(Cl)c2)cn1)(Cn1c[n+](Cc2cccc(Cl)c2)cn1)c1ccc(F)cc1F.[Cl-].[Cl-],32,128,4,64,64,256,32,4,–,–,–
OC(Cn1c[n+](Cc2ccc(Cl)cc2)cn1)(Cn1c[n+](Cc2ccc(Cl)cc2)cn1)c1ccc(F)cc1F.[Cl-].[Cl-],> 256,256,256,16,256,64,256,64,–,–,–
F[P-](F)(F)(F)(F)F.F[P-](F)(F)(F)(F)F.OC(Cn1c[n+](Cc2ccc(Cl)cc2Cl)cn1)(Cn1c[n+](Cc2ccc(Cl)cc2Cl)cn1)c1ccc(F)cc1F,32,1,128,64,32,256,≤ 0.25,32,–,256,–
OC(Cn1c[n+](Cc2ccc(Cl)cc2Cl)cn1)(Cn1c[n+](Cc2ccc(Cl)cc2Cl)cn1)c1ccc(F)cc1F.[Br-].[Br-],64,4,64,64,32,128,16,64,–,–,–
OC(Cn1c[n+](Cc2ccc(Cl)cc2Cl)cn1)(Cn1c[n+](Cc2ccc(Cl)cc2Cl)cn1)c1ccc(F)cc1F.[I-].[I-],64,4,64,32,64,32,4,16,–,–,–
Cc1cccc(C[n+]2cnn(CC(O)(Cn3c[n+](Cc4cccc(C)c4)cn3)c3ccc(F)cc3F)c2)c1.[Br-].[Br-],256,256,64,256,256,256,128,16,–,–,–
OC(Cn1c[n+](Cc2ccccc2)cn1)(Cn1c[n+](Cc2ccccc2)cn1)c1ccc(F)cc1F.[Br-].[Br-],128,128,256,128,256,128,256,256,–,–,–
O=[N+]([O-])c1ccc(C[n+]2cnn(CC(O)(Cn3c[n+](Cc4ccc([N+](=O)[O-])cc4)cn3)c3ccc(F)cc3F)c2)cc1.[Br-].[Br-],256,128,128,128,128,128,64,64,–,–,–
O=C1c2cccc3c(Br)ccc(c23)C(=O)N1CCC[n+]1cnn(CC(O)(Cn2c[n+](CCCN3C(=O)c4cccc5c(Br)ccc(c45)C3=O)cn2)c2ccc(F)cc2F)c1.[Br-].[Br-],4,32,8,16,64,16,8,8,–,–,8
O=C1c2cccc3c(Br)ccc(c23)C(=O)N1CCCCCC[n+]1cnn(CC(O)(Cn2c[n+](CCCCCCN3C(=O)c4cccc5c(Br)ccc(c45)C3=O)cn2)c2ccc(F)cc2F)c1.[Br-].[Br-],16,64,16,32,64,32,8,8,–,–,8
Fc1ccc(Cn2cncn2)c(F)c1,> 256,> 256,> 256,> 256,> 256,> 256,> 256,> 256,–,–,–
O=C1c2cccc3c(Br)ccc(c23)C(=O)N1CCCCCCn1cncn1,> 256,> 256,> 256,> 256,> 256,> 256,> 256,> 256,–,–,–
CCCCCCCC[n+]1cnn(Cc2ccc(F)cc2F)c1.[Br-],16,8,32,16,64,32,16,8,–,–,–
Fc1ccc(Cn2c[n+](Cc3ccc(Cl)cc3Cl)cn2)c(F)c1.[Br-],> 256,64,> 256,128,128,> 256,128,> 256,–,–,–
Fc1ccc(Cn2c[n+](CCOc3ccc4ccccc4c3)cn2)c(F)c1.[Br-],64,16,32,8,64,128,8,16,–,–,–
O=C1c2cccc3c(Br)ccc(c23)C(=O)N1CCCCCCn1c[n+](Cc2ccc(F)cc2F)cn1.[Br-],64,16,64,8,128,64,32,16,–,–,–
OC(Cn1cncn1)(Cn1cncn1)c1ccc(F)cc1F [FLUCONAZOLE],–,–,0.5,–,–,256,–,–,–,–,–
CCn1cc(C(=O)O)c(=O)c2cc(F)c(N3CCNCC3)cc21 [NORFLOXACIN],1,1,–,2,1,–,0.5,8,–,–,–
